From ChEMBL document CHEMBL4732226, “Discovery of a potent G-protein-coupled receptor 119 agonist for the treatment of type 2 diabetes” (Bioorg Med Chem, 2021)

Key:
[1] = test system: Mus musculus; assay: Antidiabetic activity in db/db mouse assessed as reduction in blood glucose level at 50 mg/kg, po pretreated for 30 mins followed by glucose-stimulation and measured up to 120 mins by OGTT method relative to control; format: functional; design: scale not given: the % may be the effect or the level left; conditions: 0.5 h
Outline: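 db/db mice aged 5–7 weeks were fasted and grouped by fasting serum glucose. Single oral dose of 50 mg/kg; 30 min later basal bleed and oral glucose 2 g/kg. Serum glucose taken at 30, 60 and 120 min. AUC glucose excursion computed against a no-glucose water group and expressed as % reduction vs vehicle; mean ± s.e.m.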

[2] = Tmax in Sprague-Dawley rat at 25 mg/kg, po up to 24 hrs; format: ADME, organism-based; conditions: in vivo
Outline: (§1)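 Male SD rats fasted overnight, water ad libitum, fed 4 h after dosing. Single oral gavage of 25 mg/kg as a homogeneous suspension in 0.5% Tween 80 in 0.5% Na-CMC. Blood drawn into Na-heparin tubes at 0.25, 0.5, 1, 2, 4, 6, 8 and 24 h; plasma stored at -70°C. Parameters by non-compartmental analysis, with C0 taken as zero and BLQ samples set to zero.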

[3] = Half life in Sprague-Dawley rat at 25 mg/kg, po up to 24 hrs; format: ADME, organism-based; conditions: in vivo; outline: as §1
[4] = AUC(0 to t) in Sprague-Dawley rat at 25 mg/kg, po up to 24 hrs; format: ADME, organism-based; design: route oral, dose 25 mg/kg, time <=24; conditions: in vivo; outline: as §1
[5] = Tmax in Wistar rat at 10 mg/kg, po up to 24 hrs; format: ADME, organism-based; conditions: in vivo
Outline: (§2)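 Single oral dose at 10 mg/kg given to male Wistar rats and to Beagle dogs; bioavailability also determined in both species.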

[6] = AUC(0 to infinity) in Beagle dog at 10 mg/kg, po up to 24 hrs; format: ADME, organism-based, Canis lupus familiaris; design: route oral, dose 10 mg/kg, time <=24; conditions: in vivo; outline: as §2
[7] = Toxicity in male Wistar rat assessed as ratio of heart to body weight at 200 mg/kg, po after 28 days (reference value: 0.333 +/- 0.036); format: organism-based; conditions: in vivo, 672 h, time 28 day
[8] = Toxicity in female Wistar rat assessed as ratio of heart to body weight at 100 mg/kg, po after 28 days (reference value: 0.38 +/- 0.037); format: organism-based; conditions: in vivo, 672 h, time 28 day
[9] = Toxicity in male Wistar rat assessed as ratio of liver to body weight at 100 mg/kg, po after 28 days (reference value: 3.142 +/- 0.231); format: organism-based; conditions: in vivo, 672 h, time 28 day
[10] = Toxicity in male Wistar rat assessed as ratio of liver to body weight at 200 mg/kg, po after 28 days (reference value: 3.142 +/- 0.231); format: organism-based; conditions: in vivo, 672 h, time 28 day
[11] = Toxicity in male Wistar rat assessed as ratio of kidney to body weight at 400 mg/kg, po after 28 days (reference value: 0.787 +/- 0.078); format: organism-based; conditions: in vivo, 672 h, time 28 day
[12] = Toxicity in female Wistar rat assessed as ratio of kidney to body weight at 200 mg/kg, po after 28 days (reference value: 0.801 +/- 0.071); format: organism-based; conditions: in vivo, 672 h, time 28 day
[13] = Toxicity in male Wistar rat assessed as ratio of adrenals to body weight at 400 mg/kg, po after 28 days (reference value: 0.020 +/- 0.003); format: organism-based; conditions: in vivo, 672 h, time 28 day
[14] = Toxicity in female Wistar rat assessed as ratio of adrenals to body weight at 100 mg/kg, po after 28 days (reference value: 0.045 +/- 0.007); format: organism-based; conditions: in vivo, 672 h, time 28 day
[15] = Toxicity in male Wistar rat assessed as ratio of testes to body weight at 100 mg/kg, po after 28 days (reference value: 1.248 +/- 0.073); format: organism-based; conditions: in vivo, 672 h, time 28 day
[16] = Toxicity in female Wistar rat assessed as ratio of ovaries to body weight at 400 mg/kg, po after 28 days (reference value: 0.091 +/- 0.009); format: organism-based; conditions: in vivo, 672 h, time 28 day
[17] = Toxicity in male Wistar rat assessed as ratio of epididymides to body weight at 200 mg/kg, po after 28 days (reference value: 0.361 +/- 0.028); format: organism-based; conditions: in vivo, 672 h, time 28 day
[18] = Toxicity in male Wistar rat assessed as ratio of epididymides to body weight at 400 mg/kg, po after 28 days (reference value: 0.361 +/- 0.028); format: organism-based; conditions: in vivo, 672 h, time 28 day
[19] = Toxicity in female Wistar rat assessed as ratio of uterus to body weight at 100 mg/kg, po after 28 days (reference value: 0.335 +/- 0.108); format: organism-based; conditions: in vivo, 672 h, time 28 day
[20] = Toxicity in female Wistar rat assessed as ratio of uterus to body weight at 400 mg/kg, po after 28 days (reference value: 0.335 +/- 0.108); format: organism-based; conditions: in vivo, 672 h, time 28 day
[21] = Toxicity in male Wistar rat assessed as ratio of thymus to body weight at 100 mg/kg, po after 28 days (reference value: 0.148 +/- 0.023); format: organism-based; conditions: in vivo, 672 h, time 28 day
[22] = Toxicity in female Wistar rat assessed as ratio of thymus to body weight at 100 mg/kg, po after 28 days (reference value: 0.260 +/- 0.025); format: organism-based; conditions: in vivo, 672 h, time 28 day
[23] = Toxicity in male Wistar rat assessed as globulin level at 200 mg/kg, po after 28 days (reference value: 2.62 +/- 0.12 g/dl); format: organism-based; conditions: in vivo, 672 h, time 28 day
[24] = Toxicity in female Wistar rat assessed as globulin level at 200 mg/kg, po after 28 days (reference value: 2.44 +/- 0.18 g/dl); format: organism-based; conditions: in vivo, 672 h, time 28 day
[25] = Toxicity in female Wistar rat assessed as globulin level at 400 mg/kg, po after 28 days (reference value: 2.44 +/- 0.18 g/dl); format: organism-based; conditions: in vivo, 672 h, time 28 day
[26] = Toxicity in male Wistar rat assessed as creatinine level at 100 mg/kg, po after 28 days (reference value: 0.61 +/- 0.04 mg/dl); format: organism-based; conditions: in vivo, 672 h, time 28 day
[27] = Toxicity in male Wistar rat assessed as creatinine level at 400 mg/kg, po after 28 days (reference value: 0.61 +/- 0.04 mg/dl); format: organism-based; conditions: in vivo, 672 h, time 28 day
[28] = Toxicity in female Wistar rat assessed as creatinine level at 100 mg/kg, po after 28 days (reference value: 0.6 +/- 0.04 mg/dl); format: organism-based; conditions: in vivo, 672 h, time 28 day
[29] = Toxicity in female Wistar rat assessed as creatinine level at 400 mg/kg, po after 28 days (reference value: 0.6 +/- 0.04 mg/dl); format: organism-based; conditions: in vivo, 672 h, time 28 day
[30] = Toxicity in male Wistar rat assessed as ALP level at 400 mg/kg, po after 28 days (reference value: 174.77 +/- 25.42 U/L); format: organism-based; conditions: in vivo, 672 h, time 28 day
[31] = Toxicity in male Wistar rat assessed as AST level at 100 mg/kg, po after 28 days (reference value: 119.4 +/- 9.3 U/L); format: organism-based; conditions: in vivo, 672 h, time 28 day
[32] = Toxicity in female Wistar rat assessed as albumin level at 100 mg/kg, po after 28 days (reference value: 3.57 +/- 0.14 g.dl); format: organism-based; conditions: in vivo, 672 h, time 28 day
[33] = Toxicity in male Wistar rat assessed as urea level at 400 mg/kg, po after 28 days (reference value: 58.14 +/- 9.13 mg/dl); format: organism-based; conditions: in vivo, 672 h, time 28 day
[34] = Toxicity in female Wistar rat assessed as urea level at 200 mg/kg, po after 28 days (reference value: 48.09 +/- 5.3 mg/dl); format: organism-based; conditions: in vivo, 672 h, time 28 day
[35] = Toxicity in female Wistar rat assessed as urea level at 400 mg/kg, po after 28 days (reference value: 48.09 +/- 5.3 mg/dl); format: organism-based; conditions: in vivo, 672 h, time 28 day

SMILES: Cc1c(Oc2cccc(/C=C3\SC(=O)NC3=O)c2)ncnc1OC1CCN(C(=O)OC(C)(C)C)CC1
- Activity [1]: 69.1%
- Tmax [2]: 1.75 h
- half-life [3]: 3.09 h
- AUC(0-t) at 24 h [4]: 19100 ng·h/mL
- Tmax [5]: 1.5 h
- AUC(0-inf) [6]: 15200 ng·h/mL
- Ratio [7]: 0.363
- Ratio [8]: 0.41
- Ratio [9]: 3.237
- Ratio [10]: 3.304
- Ratio [11]: 0.845
- Ratio [12]: 0.84
- Ratio [13]: 0.023
- Ratio [14]: 0.046
- Ratio [15]: 1.228
- Ratio [16]: 0.081
- Ratio [17]: 0.406
- Ratio [18]: 0.365
- Ratio [19]: 0.345
- Ratio [20]: 0.429
- Ratio [21]: 0.167
- Ratio [22]: 0.241
- Activity [23]: 2.64 g/dL
- Activity [24]: 2.42 g/dL
- Activity [25]: 2.42 g/dL
- Activity [26]: 0.57 mg/dL
- Activity [27]: 0.57 mg/dL
- Activity [28]: 0.63 mg/dL
- Activity [29]: 0.6 mg/dL
- Activity [30]: 177.44 U/L
- Activity [31]: 114.13 U/L
- Activity [32]: 3.59 g/dL
- Activity [33]: 51.15 mg/dL
- Activity [34]: 46.42 mg/dL
- Activity [35]: 43.2 mg/dL
